Measurements from ChEMBL document CHEMBL3407369, “Exploration of cyanine compounds as selective inhibitors of protein arginine methyltransferases: synthesis and biological evaluation” (J Med Chem, 2015).
Active and inactive are the calls of the source. The calls are words filed in the database; no cut-off is given here.

The compounds below were run against T1, Protein arginine N-methyltransferase 1 (Homo sapiens, UniProt Q99873) (assay: Displacement of [3H]-SAM from recombinant His6-tagged PRMT1 (unknown origin) expressed in Escherichia coli BL21(DE3) at 10 uM incubated for 5 mins prior to H4(1 to 20)-BTN peptide addition measured after 8 mins by scintillation proximity assay).
How it was run: (§1)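 His6-PRMT1 (0.02 µM) was purified from E. coli BL21(DE3) on Ni-NTA. It was preincubated 5 min with compound (10, 30 or 90 µM) and [3H]SAM (0.5 µM) in 50 mM HEPES pH 8.0, 1 mM EDTA, 50 mM NaCl, 0.5 mM DTT at ~25 °C. Biotinylated H4(1–20) peptide (1 µM) was added and the reaction run 8 min. It was quenched with isopropanol and read with streptavidin SPA beads. % inhibition was taken against water (full activity) and no-peptide blanks.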
Target sequence in this assay (Q99873 whole entry, looked up): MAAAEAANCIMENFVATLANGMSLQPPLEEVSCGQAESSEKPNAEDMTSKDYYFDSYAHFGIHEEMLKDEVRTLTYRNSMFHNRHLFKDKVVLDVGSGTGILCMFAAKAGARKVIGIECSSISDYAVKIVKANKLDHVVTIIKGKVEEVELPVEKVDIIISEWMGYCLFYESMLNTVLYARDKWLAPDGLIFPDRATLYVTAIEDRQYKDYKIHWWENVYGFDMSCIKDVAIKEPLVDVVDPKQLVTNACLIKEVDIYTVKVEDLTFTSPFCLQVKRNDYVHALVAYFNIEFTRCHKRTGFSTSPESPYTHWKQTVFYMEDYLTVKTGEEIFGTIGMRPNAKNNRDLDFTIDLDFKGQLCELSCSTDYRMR
Compound `CCCC[N+]1=C(/C=C/C=C2/N(C)c3ccccc3C2(C)C)C(C)(C)c2ccccc21` has an inhibition of 8%. `CCN1/C(=C/C=C/C=C/C2=[N+](CC)c3ccc4ccccc4c3C2(C)C)C(C)(C)c2c1ccc1ccccc21` showed an inhibition of 89%. Work on `CC1(C)C(/C=C/C=C/C=C2/N(CCCc3ccccc3)c3ccc4ccccc4c3C2(C)C)=[N+](CCCc2ccccc2)c2ccc3ccccc3c21` yielded an inhibition of 70.2%. Work on `C(/C=C/c1sc2ccccc2[n+]1CCCc1ccccc1)=C1/Sc2ccccc2N1CCCc1ccccc1` yielded an inhibition of 76%. With `CCN1/C(=C\C=C\C2=[N+](CC)c3ccccc3C2(C)C)C(C)(C)c2ccccc21` the inhibition was 4%. In the case of `CCCC[N+]1=C(C)C(C)(C)c2ccccc21`, the inhibition is reported as “inactive”. In the case of `CN1/C(=C/C=C/C2=[N+](CCC[N+](C)(C)C)c3ccc(S(=O)(=O)[O-])cc3C2(C)C)C(C)(C)c2ccccc21`, the inhibition is reported as “inactive”. With `CCN1/C(=C/C=C/c2sc3c4ccccc4ccc3[n+]2CC)Sc2c1ccc1ccccc21` the inhibition was 40%. In the case of `CCN1/C(=C/C(C)=C/c2sc3c4ccccc4ccc3[n+]2CC)Sc2c1ccc1ccccc21`, the inhibition is reported as 92%. Compound `CCCCN1/C(=C/C=C/C2=[N+](CCCC)c3ccc(Br)cc3C2(C)C)C(C)(C)c2cc(Br)ccc21` has an inhibition of 48%. `CC[N+]1=C(/C=C/C=C2/N(C)c3ccccc3C2(C)C)C(C)(C)c2ccccc21` was tested, and the inhibition was “inactive”. `CC1(C)C(/C=C/C(Cl)=C/C=C2/N(CCCc3ccccc3)c3ccc4ccccc4c3C2(C)C)=[N+](CCCc2ccccc2)c2ccc3ccccc3c21` was tested, and the inhibition was 96.3%. For `CC1(C)C(/C=C/C=C2/N(CCCc3ccccc3)c3ccc(Cl)cc3C2(C)C)=[N+](CCCc2ccccc2)c2ccc(Cl)cc21`, the inhibition was 100%. Compound `CCCC[N+]1=C(/C=C/C=C2/N(C)c3ccccc3C2(C)C)C(C)(C)c2cc(Br)ccc21` has an inhibition of 36%. With `CCCCN1/C(=C/C=C/c2sc3ccccc3[n+]2CCCC)Sc2ccccc21` the inhibition was 79%. Work on `CCCCN1/C(=C/C(/C=C/c2ccccc2)=C/c2sc3ccccc3[n+]2CCCC)Sc2ccccc21` yielded an inhibition of 48%. With `CC1(C)C(/C=C/C=C2/N(CCCc3ccccc3)c3ccc(Br)cc3C2(C)C)=[N+](CCCc2ccccc2)c2ccc(Br)cc21` the inhibition was 101%. Compound `CCCCN1/C(=C/C=C/c2sc3cc(Br)ccc3[n+]2CCCC)Sc2cc(Br)ccc21` has an inhibition of 93%. `CCCCN1/C(=C/C=C/c2sc3ccc(Br)cc3[n+]2CCCC)Sc2ccc(Br)cc21` gave an inhibition of 91%.

Each compound was assayed against T1, Protein arginine N-methyltransferase 1 (assay: Displacement of [3H]-SAM from recombinant His6-tagged PRMT1 (unknown origin) expressed in Escherichia coli BL21(DE3) at 30 uM incubated for 5 mins prior to H4(1 to 20)-BTN peptide addition measured after 8 mins by scintillation proximity assay).
How it was run: as §1
Target sequence in this assay (Q99873 whole entry, looked up): as above
`CCCC[N+]1=C(/C=C/C=C2/N(C)c3ccccc3C2(C)C)C(C)(C)c2ccccc21` was tested, and the inhibition was 32%. Compound `CCN1/C(=C\C=C\C2=[N+](CC)c3ccccc3C2(C)C)C(C)(C)c2ccccc21` has an inhibition of 42%. `CCCC[N+]1=C(C)C(C)(C)c2ccccc21` was tested, and the inhibition was “inactive”. `CC[N+]1=C(/C=C/C=C2/N(C)c3ccccc3C2(C)C)C(C)(C)c2ccccc21` showed an inhibition of 9%.

What follows are compounds tested against T1, Protein arginine N-methyltransferase 1 (assay: Displacement of [3H]-SAM from recombinant His6-tagged PRMT1 (unknown origin) expressed in Escherichia coli BL21(DE3) at 90 uM incubated for 5 mins prior to H4(1 to 20)-BTN peptide addition measured after 8 mins by scintillation proximity assay).
How it was run: as §1
Target sequence in this assay (Q99873 whole entry, looked up): as above
`CCCC[N+]1=C(/C=C/C=C2/N(C)c3ccccc3C2(C)C)C(C)(C)c2ccccc21` was tested, and the inhibition was 79%. `CCN1/C(=C\C=C\C2=[N+](CC)c3ccccc3C2(C)C)C(C)(C)c2ccccc21` gave an inhibition of 60.6%. With `CCCC[N+]1=C(C)C(C)(C)c2ccccc21` the inhibition was “inactive”. In the case of `CC[N+]1=C(/C=C/C=C2/N(C)c3ccccc3C2(C)C)C(C)(C)c2ccccc21`, the inhibition is reported as 41%.

What follows are compounds tested against T1, Protein arginine N-methyltransferase 1 (assay: Displacement of [3H]-SAM from recombinant His6-tagged PRMT1 (unknown origin) expressed in Escherichia coli BL21(DE3) incubated for 5 mins prior to H4(1 to 20)-BTN peptide addition measured after 8 mins by scintillation proximity assay).
How it was run: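 Serial compound dilutions were tested in the same SPA format (His-tagged enzyme purified from E. coli BL21(DE3), 5 min preincubation, H4(1–20)-biotin substrate, 8 min reaction, ~25 °C, HEPES pH 8.0 buffer). [3H]SAM and peptide were set near their predetermined Km values for each enzyme. Remaining activity was fitted to a Hill-modified IC50 equation, giving IC50 and Hill coefficient.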
Target sequence in this assay (Q99873 whole entry): as the sequence (Q99873 whole entry, looked up) above
Work on `CCCCN1/C(=C\C=C\C2=[N+](CCCC)c3ccc4ccccc4c3C2(C)C)C(C)(C)c2c1ccc1ccccc21` yielded an IC50 of 2560 nM. In the case of `CCN1/C(=C/C=C/C=C/C2=[N+](CC)c3ccc4ccccc4c3C2(C)C)C(C)(C)c2c1ccc1ccccc21`, the IC50 is reported as 3390 nM. In the case of `CC1(C)C(/C=C/C=C/C=C2/N(CCCc3ccccc3)c3ccc4ccccc4c3C2(C)C)=[N+](CCCc2ccccc2)c2ccc3ccccc3c21`, the IC50 is reported as 5760 nM. With `CCN1/C(=C/C(C)=C/c2sc3c4ccccc4ccc3[n+]2CC)Sc2c1ccc1ccccc21` the IC50 was 2370 nM. In the case of `CC1(C)C(/C=C/C(Cl)=C/C=C2/N(CCCc3ccccc3)c3ccc4ccccc4c3C2(C)C)=[N+](CCCc2ccccc2)c2ccc3ccccc3c21`, the IC50 is reported as 1810 nM. For `CC1(C)C(/C=C/C=C2/N(CCCc3ccccc3)c3ccc(Cl)cc3C2(C)C)=[N+](CCCc2ccccc2)c2ccc(Cl)cc21`, the IC50 was 1150 nM. `CC1(C)C(/C=C/C=C2/N(CCCc3ccccc3)c3ccc(Br)cc3C2(C)C)=[N+](CCCc2ccccc2)c2ccc(Br)cc21` showed an IC50 of 1250 nM. Work on `CCCCN1/C(=C/C=C/c2sc3cc(Br)ccc3[n+]2CCCC)Sc2cc(Br)ccc21` yielded an IC50 of 2670 nM. Work on `CCCCN1/C(=C/C=C/c2sc3ccc(Br)cc3[n+]2CCCC)Sc2ccc(Br)cc21` yielded an IC50 of 2030 nM.

The compounds below were run against Protein arginine N-methyltransferase 5 (Homo sapiens, UniProt O14744) (assay: Displacement of [3H]-SAM from recombinant His6-tagged PRMT5 (unknown origin) expressed in Escherichia coli BL21(DE3) incubated for 5 mins prior to H4(1 to 20)-BTN peptide addition measured after 8 mins by scintillation proximity assay).
Chain of Protein arginine N-methyltransferase 5 (O14744 whole entry): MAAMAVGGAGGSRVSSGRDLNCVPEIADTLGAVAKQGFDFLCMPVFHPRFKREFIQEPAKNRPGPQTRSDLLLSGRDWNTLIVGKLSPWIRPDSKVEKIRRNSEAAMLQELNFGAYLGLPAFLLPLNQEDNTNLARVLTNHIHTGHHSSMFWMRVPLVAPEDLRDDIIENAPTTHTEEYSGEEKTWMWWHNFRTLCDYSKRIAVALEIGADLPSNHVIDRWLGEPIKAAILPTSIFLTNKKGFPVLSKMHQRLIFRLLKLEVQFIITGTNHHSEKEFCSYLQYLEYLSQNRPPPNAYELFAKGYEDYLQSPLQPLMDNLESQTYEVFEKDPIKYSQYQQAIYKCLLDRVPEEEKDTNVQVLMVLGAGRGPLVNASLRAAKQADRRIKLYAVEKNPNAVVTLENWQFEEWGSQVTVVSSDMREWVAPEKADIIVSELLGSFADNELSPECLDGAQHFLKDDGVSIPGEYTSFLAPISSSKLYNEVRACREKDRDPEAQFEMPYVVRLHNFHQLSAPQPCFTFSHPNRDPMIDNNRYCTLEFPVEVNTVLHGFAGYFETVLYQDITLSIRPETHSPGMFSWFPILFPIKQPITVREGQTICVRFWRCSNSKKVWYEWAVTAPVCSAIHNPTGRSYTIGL
How it was run: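 Recombinant His6-PRMT5 was purified on Ni-NTA after IPTG induction in E. coli BL21(DE3). [3H]SAM and H4(1–20)BTN were set near their predetermined Km. Serially diluted compound was preincubated 5 min before peptide addition, reacted 8 min, isopropanol-quenched, and read with streptavidin SPA beads. IC50 and nH came from a Hill fit.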
For `CCCCN1/C(=C/C=C/c2sc3ccc(Br)cc3[n+]2CCCC)Sc2ccc(Br)cc21`, the IC50 was 8360 nM.

Species: Homo sapiens
Assay: Selectivity ratio of IC50 for recombinant […] (unknown origin) to IC50 for recombinant His6-tagged PRMT1 (unknown origin)
With `CCCCN1/C(=C/C=C/c2sc3ccc(Br)cc3[n+]2CCCC)Sc2ccc(Br)cc21` the Ratio IC50 was 3.

Species: Homo sapiens
Assay: Selectivity ratio of IC50 for recombinant His6-tagged PRMT5 (unknown origin) to IC50 for recombinant His6-tagged PRMT1 (unknown origin)
`CCCCN1/C(=C/C=C/c2sc3ccc(Br)cc3[n+]2CCCC)Sc2ccc(Br)cc21` gave a Ratio IC50 of 3.

Each compound was assayed against T2, Histone-arginine methyltransferase CARM1 (Homo sapiens, UniProt Q86X55) (assay: Displacement of [3H]-SAM from recombinant GST-tagged CARM1 (unknown origin) expressed in Escherichia coli BL21(DE3) incubated for 5 mins prior to H3.3 protein addition measured after 8 mins by P81 filter paper binding assay).
T2 sequence (Q86X55 whole entry): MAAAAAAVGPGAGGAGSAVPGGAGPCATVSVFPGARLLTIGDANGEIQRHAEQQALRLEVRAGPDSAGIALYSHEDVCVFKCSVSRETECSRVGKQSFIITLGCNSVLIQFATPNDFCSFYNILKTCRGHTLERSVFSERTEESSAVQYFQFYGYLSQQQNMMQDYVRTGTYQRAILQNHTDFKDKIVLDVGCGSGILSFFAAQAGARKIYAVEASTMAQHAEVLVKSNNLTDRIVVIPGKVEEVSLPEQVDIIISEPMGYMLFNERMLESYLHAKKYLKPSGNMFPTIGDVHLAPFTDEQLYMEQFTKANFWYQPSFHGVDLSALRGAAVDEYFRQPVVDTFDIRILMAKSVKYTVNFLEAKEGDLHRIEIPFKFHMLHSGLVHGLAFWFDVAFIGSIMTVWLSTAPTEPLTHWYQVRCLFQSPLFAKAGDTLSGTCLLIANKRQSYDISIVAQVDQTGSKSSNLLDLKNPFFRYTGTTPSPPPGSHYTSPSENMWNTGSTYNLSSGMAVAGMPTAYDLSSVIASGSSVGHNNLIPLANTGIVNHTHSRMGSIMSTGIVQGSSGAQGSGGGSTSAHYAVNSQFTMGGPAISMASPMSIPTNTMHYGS
Work on `CCCCN1/C(=C/C=C/c2sc3ccc(Br)cc3[n+]2CCCC)Sc2ccc(Br)cc21` yielded an IC50 of 7230 nM.
